Measurements: ChEMBL document CHEMBL3853263, “Effect of intercalator and Lewis acid-base branched peptide complex formation: boosting affinity towards HIV-1 RRE RNA” (Medchemcomm, 2016)
pIC50, pKd: −log10 of the molar value. Activity calls are given as the source filed them. No cut-off for these calls is given here. Numbered stars: 1 amine (or outer) side, 2 acyl side, 3 side chain; on linkers, the order of the positions; unused ones are H or OH. Side chains are listed from the residue outwards. Peptide text beside a SMILES is read from it. * marks the point of attachment. X2 = NCCCC[C@H](NC(=O)[C@@H](N)CCCCN)C(=O)N[C@@H](CCCCNC(=O)c1ccc(B(O)O)cc1)C(=O)*; X1 = NCCCC[C@H](N)C(=O)N[C@@H](CCCCNc1c2ccccc2nc2ccccc12)C(=O)*; X3 = NCCCC[C@H](N)C(=O)N[C@@H](CCCCNC(=O)c1ccc(B(O)O)cc1)C(=O)*; Benzoyl(4-B(OH)2) = O=C(c1ccc(B(O)O)cc1)*; Acridin9yl = c1ccc2c(*)c3ccccc3nc2c1; εLys = N[C@@H](CCCCN[*:1])C(=O)[*:2]

Columns and labels:
[1] = Cytotoxicity against human U87 cells transfected with CD4/CXCR4 assessed as decrease in cell viability up to 100 uM after 24 hrs by MTT assay; format: toxicity, cell-based; details: u-87mg atcc
Procedure, shortened: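 U87 CXCR4 cells are seeded at 1 x 10⁴/well and incubated overnight at 37 °C in 5% CO₂. They are treated with 100, 50 or 10 µM (final) compound for 24 h. Tetrazolium dye is added for 4 h, then solubilization/stop solution for 1 h. A570 is read and normalized to untreated cells set at 1.0.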

[2] = Binding affinity to HIV1 wild type [32P]-labeled RRE-2B RNA after 4 hrs by electrophoretic mobility shift assay; parameters: species or system Human immunodeficiency virus 1
Procedure, shortened: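 5'-³²P RRE-IIB (4 nM in 2x phosphate buffer, pH 7.0) is refolded at 95 °C for 3 min, then rt for 20 min. It is mixed 1:1 with peptide in water (final 0.001–10 µM) for 4 h at rt. Complexes are resolved by 10% native PAGE at 4 °C. Kd is the 50%-binding concentration from a sigmoidal fit of % RNA bound vs log[peptide]. Triplicates.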

[3] = test system: Human immunodeficiency virus 1; assay: (§1) Antiviral activity against HIV1 NL4-3 infected in human U87 cells transfected with CD4/CXCR4 assessed as inhibition of viral replication at 10 uM preincubated for 1 hr followed by viral infection for 24 hrs and subsequent compound wash out and addition of additional compound measured at 72 hrs post infection by p24 assay relative to control; format: functional, U-87MG ATCC; details: Human immunodeficiency virus 1, NL4-3, U-87 MG
Procedure, shortened: (§2)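 U87-CD4/CXCR4 cells are seeded at 1 x 10⁴/well and left to adhere overnight. Compounds come from 1 mM stocks in water, diluted in RPMI. Cells are pretreated for 1 h, then infected with NL4-3 (CXCR4-tropic) at MOI 0.01 for 24 h. Cells are PBS-washed and given fresh medium with more compound. p24 is quantified in supernatant at 72 h post-infection.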

[4] = Cytotoxicity against HIV1 NL4-3 infected human U87 cells transfected with CD4/CXCR4 assessed as decrease in cell viability at 20 to 80 uM after 72 hrs by MTT assay; format: toxicity, cell-based; details: u-87mg atcc
[5] = test system: Human immunodeficiency virus 1; assay: as §1, with “replication” for “replication at 10 uM”, “assay” for “assay relative to control”; format: functional, cell-based, U-87MG ATCC; details: for pIC50: Human immunodeficiency virus 1, NL4-3, U-87 MG; for inhibition: U-87MG ATCC; procedure, shortened: as §2
[6] = test system: Human immunodeficiency virus 1; assay: as §1, with “100” for “10”, “assay” for “assay relative to control”; format: functional, cell-based; details: U-87MG ATCC; procedure, shortened: as §2
[7] = test system: Human immunodeficiency virus 1; assay: as §1, with “40” for “10”; format: functional, U-87MG ATCC; details: Human immunodeficiency virus 1, NL4-3, U-87 MG; procedure, shortened: as §2
[8] = test system: Human immunodeficiency virus 1; assay: Binding affinity to HIV1 wild type 2-aminopurine-labeled RRE-2B RNA assessed as 1:1 binding stoichiometry between compound and RNA at 0.25 to 4 molar ratio of compound/RNA by Job plot method
[9] = test system: Human immunodeficiency virus 1; assay: Binding affinity to HIV1 wild type [32P]-labeled RRE-2B RNA assessed as protection of RNA from RNase T1-induced cleavage by footprinting method
Procedure, shortened: (§3)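 5'-³²P RRE-IIB (10 nM) plus unlabeled RRE-IIB (200 nM) is heated to 95 °C for 3 min and snap-cooled. It is incubated with peptide on ice for 4 h in 10 mM Tris pH 7, 100 mM KCl, 10 mM MgCl₂. Digestion is on ice for 1 h, with RNase T1 at 1 U or RNase A at 20 ng. Cleavage is stopped by precipitation, run on 12% PAGE with 7.5 M urea, and read by autoradiography.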

[10] = test system: Human immunodeficiency virus 1; assay: Binding affinity to HIV1 wild type [32P]-labeled RRE-2B RNA assessed as protection of RNA from RNase A-induced cleavage at 0.2 to 20 uM by footprinting method; procedure, shortened: as §3

pKd [2]	SMILES	Activity [1]	Activity [4]	inhibition [6]	also measured
6.85	CC(C)C[C@H](NC(=O)[C@H](CCCCNc1c2ccccc2nc2ccccc12)NC(=O)[C@H](CCCCNC(=O)[C@H](CCCCN)NC(=O)[C@H](CCCCN)NC(=O)[C@@H](N)CCCCN)NC(=O)[C@H](CCCCN)NC(=O)[C@H](CCCCN)NC(=O)[C@@H](N)CCCCN)C(=O)N[C@@H](CCCCN)C(=O)N[C@@H](Cc1ccc(O)cc1)C(N)=O (H-KKKK([Lys-Lys-Lys])K(Acridin9yl)LKY-NH2)	Non-Toxic		Active	
7.22	CC(C)C[C@H](NC(=O)[C@H](CCCCN)NC(=O)[C@H](CCCCNC(=O)[C@H](CCCCN)NC(=O)[C@H](CCCCN)NC(=O)[C@@H](N)CCCCNc1c2ccccc2nc2ccccc12)NC(=O)[C@H](CCCCN)NC(=O)[C@H](CCCCN)NC(=O)[C@@H](N)CCCCNc1c2ccccc2nc2ccccc12)C(=O)N[C@@H](CCCCNC(=O)c1ccc(B(O)O)cc1)C(=O)N[C@@H](Cc1ccc(O)cc1)C(N)=O (H-K(Acridin9yl)KKK([Lys-Lys-εLys-Acridin9yl])KLK(Benzoyl(4-B(OH)2))Y-NH2)	Non-Toxic	Non-Toxic	Active	Activity [8]: Active; Activity [9]: Dose-dependent effect; pIC50 [5]: 5.00; inhibition [5]: Dose-dependent effect; inhibition at 40 µM [7]: 90%; Activity [10]: Active
6.89	CC(C)C[C@H](NC(=O)[C@H](CCCCNC(=O)c1ccc(B(O)O)cc1)NC(=O)[C@H](CC(C)C)NC(=O)[C@H](CCCCNC(=O)[C@H](CCCCN)NC(=O)[C@H](CCCCN)NC(=O)[C@@H](N)CCCCN)NC(=O)[C@H](CCCCN)NC(=O)[C@H](CCCCN)NC(=O)[C@@H](N)CCCCN)C(=O)N[C@@H](Cc1ccc(O)cc1)C(N)=O (H-KKKK([Lys-Lys-Lys])LK(Benzoyl(4-B(OH)2))LY-NH2)	Non-Toxic			
5.84	CC(C)C[C@H](NC(=O)[C@@H](N)CCCCN)C(=O)N[C@@H](CCCCN)C(=O)NCCCC[C@H](NC(=O)[C@H](CCCCN)NC(=O)[C@H](CC(C)C)NC(=O)[C@@H](N)CCCCN)C(=O)N[C@@H](CCCCN)C(=O)N[C@@H](CCCCN)C(=O)N[C@@H](CCCCNC(=O)c1ccc(B(O)O)cc1)C(=O)N[C@@H](Cc1ccc(O)cc1)C(N)=O (H-KLKK([Lys-Leu-Lys])KKK(Benzoyl(4-B(OH)2))Y-NH2)	Non-Toxic			inhibition at 10 µM [3]: 40%
7.70	CC(C)C[C@H](NC(=O)[C@H](CCCCN)NC(=O)[C@H](CCCCNC(=O)[C@H](CCCCN)NC(=O)[C@H](CCCCN)NC(=O)[C@@H](N)CCCCN)NC(=O)[C@H](CCCCN)NC(=O)[C@H](CCCCN)NC(=O)[C@@H](N)CCCCN)C(=O)N[C@@H](CCCCNc1c2ccccc2nc2ccccc12)C(=O)N[C@@H](Cc1ccc(O)cc1)C(N)=O (H-KKKK([Lys-Lys-Lys])KLK(Acridin9yl)Y-NH2)	Non-Toxic	Non-Toxic	Active	

The remaining lines, values behind:

SMILES	pKd [2]	Activity [1]	Activity [4]	inhibition [6]	also measured
CC(C)C[C@H](NC(=O)[C@H](CCCCN)NC(=O)[C@H](CCCCNC(=O)[C@H](CCCCN)NC(=O)[C@H](CCCCNc1c2ccccc2nc2ccccc12)NC(=O)[C@@H](N)CCCCN)NC(=O)[C@H](CCCCN)NC(=O)[C@H](CCCCNc1c2ccccc2nc2ccccc12)NC(=O)[C@@H](N)CCCCN)C(=O)N[C@@H](CCCCNC(=O)c1ccc(B(O)O)cc1)C(=O)N[C@@H](Cc1ccc(O)cc1)C(N)=O (H-KK(Acridin9yl)KK([Lys-X1])KLK(Benzoyl(4-B(OH)2))Y-NH2)	7.15	Dose-dependent effect	Non-Toxic	Active	inhibition at 10 µM [3]: 60%; pIC50 [5]: 5.14; inhibition [5]: Dose-dependent effect; inhibition at 40 µM [7]: 90%
CC(C)C[C@H](NC(=O)[C@H](CCCCNC(=O)[C@H](CCCCN)NC(=O)[C@H](CC(C)C)NC(=O)[C@@H](N)CCCCN)NC(=O)[C@H](CCCCN)NC(=O)[C@H](CC(C)C)NC(=O)[C@@H](N)CCCCN)C(=O)N[C@@H](CCCCN)C(=O)N[C@@H](CCCCNC(=O)c1ccc(B(O)O)cc1)C(=O)N[C@@H](Cc1ccc(O)cc1)C(N)=O (H-KLKK([Lys-Leu-Lys])LKK(Benzoyl(4-B(OH)2))Y-NH2)	6.52	Non-Toxic			
CC(C)C[C@H](NC(=O)[C@H](CCCCN)NC(=O)[C@H](CCCCNC(=O)[C@H](CCCCNC(=O)c1ccc(B(O)O)cc1)NC(=O)[C@H](CCCCN)NC(=O)[C@@H](N)CCCCN)NC(=O)[C@H](CCCCNC(=O)c1ccc(B(O)O)cc1)NC(=O)[C@H](CCCCN)NC(=O)[C@@H](N)CCCCN)C(=O)N[C@@H](CCCCNC(=O)c1ccc(B(O)O)cc1)C(=O)N[C@@H](Cc1ccc(O)cc1)C(N)=O (H-KKK(Benzoyl(4-B(OH)2))K(X2)KLK(Benzoyl(4-B(OH)2))Y-NH2)	6.92	Non-Toxic			
NCCCC[C@H](NC(=O)[C@H](CCCCN)NC(=O)[C@@H](N)CCCCN)C(=O)NCCCC[C@H](NC(=O)[C@H](CCCCN)NC(=O)[C@H](CCCCN)NC(=O)[C@@H](N)CCCCN)C(=O)N[C@@H](CCCCNc1c2ccccc2nc2ccccc12)C(=O)N[C@@H](CCCCNc1c2ccccc2nc2ccccc12)C(=O)N[C@@H](CCCCN)C(=O)N[C@@H](Cc1ccc(O)cc1)C(N)=O (H-KKKK([Lys-Lys-Lys])K(Acridin9yl)K(Acridin9yl)KY-NH2)		Non-Toxic	Non-Toxic	Active	inhibition [5]: Dose-dependent effect; inhibition at 40 µM [7]: 90%
CC(C)C[C@H](NC(=O)[C@H](CCCCNC(=O)[C@H](CCCCN)NC(=O)[C@H](CCCCN)NC(=O)[C@@H](N)CCCCN)NC(=O)[C@H](CCCCN)NC(=O)[C@H](CCCCN)NC(=O)[C@@H](N)CCCCN)C(=O)N[C@@H](CCCCNC(=O)c1ccc(B(O)O)cc1)C(=O)N[C@@H](CCCCNC(=O)c1ccc(B(O)O)cc1)C(=O)N[C@@H](Cc1ccc(O)cc1)C(N)=O (H-KKKK([Lys-Lys-Lys])LK(Benzoyl(4-B(OH)2))K(Benzoyl(4-B(OH)2))Y-NH2)	6.55	Non-Toxic	Non-Toxic	Active	
CC(C)C[C@H](NC(=O)[C@H](CCCCN)NC(=O)[C@@H](N)CCCCN)C(=O)NCCCC[C@H](NC(=O)[C@H](CC(C)C)NC(=O)[C@H](CCCCN)NC(=O)[C@@H](N)CCCCN)C(=O)N[C@@H](CCCCN)C(=O)N[C@@H](CCCCNC(=O)c1ccc(B(O)O)cc1)C(=O)N[C@@H](CCCCNC(=O)c1ccc(B(O)O)cc1)C(=O)N[C@@H](Cc1ccc(O)cc1)C(N)=O (H-KKLK([Leu-Lys-Lys])KK(Benzoyl(4-B(OH)2))K(Benzoyl(4-B(OH)2))Y-NH2)	6.77	Non-Toxic			
CC(C)C[C@H](NC(=O)[C@@H](N)CC(C)C)C(=O)N[C@@H](CCCCN)C(=O)NCCCC[C@H](NC(=O)[C@H](CCCCN)NC(=O)[C@H](CC(C)C)NC(=O)[C@@H](N)CC(C)C)C(=O)N[C@@H](CCCCN)C(=O)N[C@@H](CCCCNC(=O)c1ccc(B(O)O)cc1)C(=O)N[C@@H](CCCCN)C(=O)N[C@@H](Cc1ccc(O)cc1)C(N)=O (H-LLKK([Lys-Leu-Leu])KK(Benzoyl(4-B(OH)2))KY-NH2)	6.68	Non-Toxic			
CC(C)C[C@H](NC(=O)[C@H](CC(C)C)NC(=O)[C@H](CCCCNC(=O)[C@H](CCCCN)NC(=O)[C@H](CCCCNC(=O)c1ccc(B(O)O)cc1)NC(=O)[C@@H](N)CCCCN)NC(=O)[C@H](CCCCN)NC(=O)[C@H](CCCCNC(=O)c1ccc(B(O)O)cc1)NC(=O)[C@@H](N)CCCCN)C(=O)N[C@@H](CCCCN)C(=O)N[C@@H](Cc1ccc(O)cc1)C(N)=O (H-KK(Benzoyl(4-B(OH)2))KK([Lys-X3])LLKY-NH2)	6.18	Non-Toxic			
CC(C)C[C@H](NC(=O)[C@H](CCCCN)NC(=O)[C@@H](N)CCCCN)C(=O)NCCCC[C@H](NC(=O)[C@H](CC(C)C)NC(=O)[C@H](CCCCN)NC(=O)[C@@H](N)CCCCN)C(=O)N[C@@H](CC(C)C)C(=O)N[C@@H](CCCCN)C(=O)N[C@@H](CCCCNC(=O)c1ccc(B(O)O)cc1)C(=O)N[C@@H](Cc1ccc(O)cc1)C(N)=O (H-KKLK([Leu-Lys-Lys])LKK(Benzoyl(4-B(OH)2))Y-NH2)	6.48	Non-Toxic			
